Assay results reported in ChEMBL document CHEMBL3407407, “New mimetic peptides inhibitors of Αβ aggregation. Molecular guidance for rational drug design” (Eur J Med Chem, 2015).
Active and inactive are the calls of the source. The calls are words filed in the database; no cut-off is given here.

Tests used:
[1] = target: Amyloid-beta precursor protein (Homo sapiens) (UniProt P05067); test: Inhibition of amyloid beta(42) aggregation (unknown origin) after 7 days by thioflavin T fluorescence method
Sequence of Amyloid-beta precursor protein (Homo sapiens) (P05067 whole entry): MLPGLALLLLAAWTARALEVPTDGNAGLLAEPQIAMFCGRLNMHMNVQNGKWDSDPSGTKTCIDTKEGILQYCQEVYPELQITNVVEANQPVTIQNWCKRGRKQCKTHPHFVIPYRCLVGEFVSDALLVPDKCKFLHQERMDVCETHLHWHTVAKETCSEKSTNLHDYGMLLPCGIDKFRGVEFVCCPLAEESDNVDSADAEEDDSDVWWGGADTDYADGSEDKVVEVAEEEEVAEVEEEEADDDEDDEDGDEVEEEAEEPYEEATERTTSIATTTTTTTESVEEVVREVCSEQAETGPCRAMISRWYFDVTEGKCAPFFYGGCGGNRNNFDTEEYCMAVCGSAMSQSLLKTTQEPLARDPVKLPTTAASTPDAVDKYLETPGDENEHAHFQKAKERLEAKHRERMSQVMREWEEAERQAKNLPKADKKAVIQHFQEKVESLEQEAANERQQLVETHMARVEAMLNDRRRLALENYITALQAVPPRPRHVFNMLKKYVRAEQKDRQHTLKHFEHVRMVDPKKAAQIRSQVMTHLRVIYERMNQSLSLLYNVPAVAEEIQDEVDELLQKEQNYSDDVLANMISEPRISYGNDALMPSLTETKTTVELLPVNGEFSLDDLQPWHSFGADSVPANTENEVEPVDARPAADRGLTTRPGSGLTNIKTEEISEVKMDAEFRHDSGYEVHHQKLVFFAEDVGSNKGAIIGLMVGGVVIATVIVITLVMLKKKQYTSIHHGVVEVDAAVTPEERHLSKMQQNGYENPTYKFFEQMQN
Outline: (§1)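 Aβ42 at 25 mM (so in the source) in PBS, concentration set by A280 (ε 1490 M-1 cm-1), incubated quiescent at 37 °C for 7 days with compound (range 0–3200 mM as printed, from DMSO; final DMSO 5%). Samples then mixed with […] for 10 min at room temperature. Excitation 450 nm, emission 470–560 nm. Independent triplicates averaged, buffer+ThT+compound background subtracted.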

[2] = target: Amyloid-beta precursor protein (Homo sapiens) (UniProt P05067); test: Inhibition of amyloid beta(42) aggregation (unknown origin) at 100 uM after 7 days by thioflavin T fluorescence method; outline: as §1
[3] = target: Amyloid-beta precursor protein (Homo sapiens) (UniProt P05067); test: Inhibition of amyloid beta(42) aggregation (unknown origin) at 100 to 200 uM after 7 days by transmission electron microscopy
Outline: (§2)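 Aβ42 at 25 mM (so in the source) was incubated with compound at 37 °C for 7 days. Aliquots were adsorbed for 1 min onto carbon-coated Formvar copper grids, then blotted, washed and negatively stained for transmission electron microscopy.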

[4] = target: Amyloid-beta precursor protein (Homo sapiens) (UniProt P05067); test: Inhibition of amyloid beta(42) aggregation (unknown origin) at 100 to 3200 uM after 1.5 hrs using anti-amyloid beta antibody DE2B4 by dot blot analysis
Outline: (§3)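 Aβ42 at 25 mM (so in the source) was incubated quiescent at 37 °C for 1.5 h across a compound concentration range (5% DMSO) and spotted on nitrocellulose. For A11, blots were blocked in PBS/0.2% Tween-20, then taken through A11 (1:4000, Hepes pH 7.0, overnight 4 °C) and anti-rabbit-HRP. For DE2B4 (total Aβ), blots were blocked in PBS-Tween/5% milk, then DE2B4 1:20,000 overnight 4 °C and anti-mouse-HRP. Read-out was chemiluminescence.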

[5] = target: Amyloid-beta precursor protein (Homo sapiens) (UniProt P05067); test: Inhibition of amyloid beta(42) aggregation (unknown origin) at 100 to 3200 uM after 1.5 hrs using anti-oligomer A11 antibody by dot blot analysis; outline: as §3
[6] = target: Amyloid-beta precursor protein (Homo sapiens) (UniProt P05067); test: Inhibition of amyloid beta(42) aggregation (unknown origin) assessed as A11-positive oligomer formation at 100 uM after 0.5 to 70 hrs by kinetic study
Outline: (§4)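 A11 dot-blot time course. Aβ42 at 25 mM (so in the source) was incubated at 37 °C with compound at 100 mM (so in the source), 5% DMSO vehicle (5% water for the reference). Aliquots were taken at 0.5, 1.5, 5, 20, 30, 55 and 70 h, spotted on nitrocellulose, then probed with A11 and anti-rabbit-HRP. Read-out was chemiluminescence.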

[7] = target: Amyloid-beta precursor protein (Homo sapiens) (UniProt P05067); test: Inhibition of amyloid beta(42) aggregation (unknown origin) assessed as A11-positive oligomer formation at 100 uM up to 1.5 hrs by kinetic study; outline: as §4
[8] = target: Amyloid-beta precursor protein (Homo sapiens) (UniProt P05067); test: Inhibition of amyloid beta(42) aggregation (unknown origin) at 100 uM up to 1.5 hrs by thioflavin T fluorescence-based kinetic study
Outline: (§5)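 In situ ThT kinetics. Aβ42 at 25 mM (so in the source) in PBS was incubated at 37 °C in sealed wells with 15 mM ThT and compound at 100 mM (so in the source), diluted 20-fold from DMSO to 5% DMSO. Fluorescence was read at intervals with excitation 450 nm and emission 470–600 nm. Background was corrected for ThT plus vehicle, with or without compound.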

[9] = target: Amyloid-beta precursor protein (Homo sapiens) (UniProt P05067); test: Inhibition of amyloid beta(42) aggregation (unknown origin) at 100 uM after 5 hrs by thioflavin T fluorescence-based kinetic study; outline: as §5
[10] = target: Amyloid-beta precursor protein (Homo sapiens) (UniProt P05067); test: Inhibition of amyloid beta(42) aggregation (unknown origin) at 100 uM after 7 days by transmission electron microscopy; outline: as §2
[11] = target: Amyloid-beta precursor protein (Homo sapiens) (UniProt P05067); test: Inhibition of amyloid beta(42) aggregation (unknown origin) at 0.78 to 3200 uM after 1.5 hrs using anti-amyloid beta antibody DE2B4 by dot blot analysis; outline: as §3
[12] = target: Amyloid-beta precursor protein (Homo sapiens) (UniProt P05067); test: Inhibition of amyloid beta(42) aggregation (unknown origin) at 0.78 to 3200 uM after 1.5 hrs using anti-oligomer A11 antibody by dot blot analysis; outline: as §3
[13] = target: Amyloid-beta precursor protein (Homo sapiens) (UniProt P05067); test: Inhibition of amyloid beta(42) aggregation (unknown origin) at 0.75 to 100 uM after 7 days by thioflavin T fluorescence method; outline: as §1
[14] = target: Amyloid-beta precursor protein (Homo sapiens) (UniProt P05067); test: Inhibition of amyloid beta(42) aggregation (unknown origin) at 3200 uM after 7 days by thioflavin T fluorescence method; outline: as §1
[15] = target: Amyloid-beta precursor protein (Homo sapiens) (UniProt P05067); test: Inhibition of amyloid beta(42) aggregation (unknown origin) at 100 to 3200 uM after 7 days by transmission electron microscopy; outline: as §2

| inhibition [1] | inhibition [2] | inhibition [4] | inhibition [5] | inhibition [6] | inhibition [7] | inhibition [8] | inhibition [9] | inhibition [10] | inhibition [11] | inhibition [12] | Compound | also measured |
| --- | --- | --- | --- | --- | --- | --- | --- | --- | --- | --- | --- | --- |
| Dose-dependent effect | Active | Active | Active | Active | Active | Active | inactive | – | – | – | CC(C)(C)OC(=O)N[C@@H](CCCCNC(=O)OCc1ccccc1)C(=O)ON1C(=O)CCC1=O | inhibition [3]: Active |
| Dose-dependent effect | Active | Active | Active | Active | Active | Active | inactive | – | – | – | O=C(NCCCC[C@H](NC(=O)OCc1ccccc1)C(=O)ON1C(=O)CCC1=O)OCc1ccccc1 | – |
| – | – | – | – | inactive | – | – | – | – | – | – | O[C@H]1[C@H](O)[C@@H](O)[C@H](O)[C@@H](O)[C@@H]1O | – |
| – | – | – | – | inactive | – | – | – | inactive | inactive | inactive | O=C(NCCCC[C@H](NC(=O)OCC1c2ccccc2-c2ccccc21)C(=O)O)OCc1ccccc1 | – |
| – | – | – | – | inactive | – | – | – | inactive | inactive | inactive | O=C(NCCCC[C@H](NC(=O)OCc1ccccc1)C(=O)O)OCc1ccccc1 | inhibition [13]: inactive |
| Dose-dependent effect | – | – | – | inactive | – | – | – | – | – | – | CNc1ccc(C(=O)N[C@@H](CCCCNC(=O)OCc2ccccc2)C(=O)O)cc1 | inhibition [14]: Active; inhibition [15]: Active |
